Reference: the EternaBench riboswitch data

System: MS2 coat protein
Assay: apparent Kd, MS2 coat protein; higher = weaker binding; RNA-MaP array; FMN 200 µM where present
Summary of the method: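 SNAP-549-labelled MS2 coat protein, doubled from 0.7 or 1.5 nM to 3 µM, was titrated over designs transcribed by stalled E. coli RNA polymerase on Illumina sequencing-chip clusters. Titrations were run without and then with constant ligand in 100 mM Tris-HCl pH 7.5, 80 mM KCl, 4 mM MgCl2, BSA, DTT, yeast tRNA and Tween-20. The apparent Kd is the median of filtered per-cluster fits to green signal normalised to red-channel RNA signal and control-cluster median Fmax.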

[1] = designed as: OFF switch for flavin mononucleotide, no ligand
[2] = ligand present: flavin mononucleotide, designed as: OFF switch for flavin mononucleotide
[3] = designed as: ON switch for flavin mononucleotide, no ligand
[4] = ligand present: flavin mononucleotide, designed as: ON switch for flavin mononucleotide

| Sequence | apparent Kd [1] [nM] | apparent Kd [2] [nM] | apparent Kd [3] [nM] | apparent Kd [4] [nM] |
| --- | --- | --- | --- | --- |
| GUCUCGAUGUAAGGAUAUGCAGUGGAAUACACUGCAGAAGGUACAUGAGGAUCACCCAUGUAACUCUAAUAAUAAUAACGAGAC | 12 | 19.2 | – | – |
| GCUGCAUAUGAGAAGGCGAUCAUGAAACAUGAUCGAGGAUAUCAUGUUUACAUGAGGAUCACCCAUGUAUGGGUAUAAUGCAGC | – | – | 492 | 14 |
| CUUUGGUCAGGAUAUGGUGGGCUGGUCGCGCGGCCGGGUGGCCAGAAGGGACAUGAGGAUCACCCAUGUACGGC | 35.5 | 59.7 | – | – |
| CUCAUGUAAGGAUAUCUACGCGCUAAGGUGCGUCUAUCACAAGAGAAGGUACAUGAGGAUCACCCAUGUAAAGA | 103 | 127 | – | – |
| UUCCUCGUUGUGAGGAUAUCGUAUUCUUUUUGUUACGAGAAGGCACAUGAGGAUCACCCAUGUUUCUUGAUGUU | 19.5 | 68.8 | – | – |
| UCACGGAGCCUAGGAUAUACAUGAGGAUCACCCAUGUAUUGACGUUAGUGCUGGACUGAUUUGCUGUAGAAGGAGGUCACUGAG | 16.6 | 18.3 | – | – |
| UCCAGGCGAGGAUAUACAAAGAUUUUUUCGUUUUGUCUCGAACAUGAGGAUCACCCAUGUAGAAGGUGCUGCUG | 57.5 | 52.9 | – | – |
| AUUUUAUAAUAGAAGGAAGACUUCAUGAGGAUCACCCAUGUGUUGGUACUUAGGAUAUGUAAUAACAUGAGGAUCACCCAUGUC | – | – | 25.6 | 26.1 |
| GUAGCAAUCGGAGGAUAUUCAUACCGGAAACGGACAUGAGGAUCACCCAUGUCGCGAAAGCGUUGGGAGAAGGCCGAUUGCUAC | – | – | 220 | 21.3 |
| ACAUGAGAUUUAGGAUAUAUAGUACCUACAUGUGACAUGAGGAUCACCCAUGUGGUAAGUAUGACAUAGAAGGAAAAGAUAUGU | – | – | 66 | 67 |
| GCUAGAAGCGUGAAAUAUCACAUGAGGAUCACCCAUGUGACACAGGAUAUAACAAUAUCAGAAGGUUAGAAGGGUGAACACGCC | – | – | 119 | 32.9 |
| AUAGUGGUUUUCUGGAUGUUGAACAUGAGGAUCACCCAUGUAGAGGAUAUCCACGGAAAUCCGUAGGAGAAGGCUGGUGGAAAA | 15.6 | 26.7 | – | – |
| UCCCGUUGUCAGAAGGCUCCUCGGAACCCGAGGAGAGGAUAUGACACAUGAGGAUCACCCAUGUGCCCGGUCGUGACAAAGGUG | 13.4 | 146 | – | – |
| GUGACACAUGAGGAUCACCCAUGUGAGGAUAUGAUACUAUGUACUUCGGUACAUAGUAUCAGAAGGCACAGUGA | 50.2 | 119 | – | – |
| GUAGCAUUGAGAGGAUAUCCAUACCGGAAACGGACAUGAGGAUCACCCAUGUGGCGAAAGCCGUGGGAGAAGGCUCUAUGCUAC | – | – | 8.39 | 4.32 |
| AUGGUACAUGAGGAUCACCCAUGUUAGGAUAUCGCGUGAGGUAAAACUUACACACACACGAGAAGGGACGACAU | 65.2 | 46.7 | – | – |
| GGAAAACAUGAGGAUCACCCAUGUGAGGAUAUCGAUGUCCACCCACCCGUGCGGGACUCGAGAAGGCACUUGGA | 44.4 | 148 | – | – |
| CACAGGGAUUCAGGAUAUAUUAGCCGAGGCCGCGUAGAAGGGAAAUCCUGACAUGAGGAUCACCCAUGUCGACCCGCCUUCCAU | – | – | 48.6 | 48.5 |
| ACGGCUGUCAGAGGAUAUGGUUACAUGAGGAUCACCCAUGUCAAGGGUCUAACUAAGUAUAACUACUAGAAGGCUGAUGGCCGA | 674 | 350 | – | – |
| UGAUAGGACAGAGGAUAUACGUGCUAGAGAUACUAGCAAAUAAUCCUUACAUGAGGAUCACCCAUGUAGAAGGCUGUCCUAUCU | 19.3 | 47.4 | – | – |
| CUUGUGUGAGGAUAUCAGUAGUAGUACGAUAGUAUUACUGCUGAGAAGGCACAUGAGGAUCACCCAUGUUCUUC | 28.1 | 24.1 | – | – |
| UAUAUAUUCGUAGGAUAUCCGUUAAAACCAUGUGGAGAAGGACGAACAUGAGGAUCACCCAUGUAUCAUGGUGUAGACAAUUUU | 40.3 | 187 | – | – |
| AUUUUAUAAUAGAAGGAGGACUUCAUGAGGAUCACCCAUGUGUUAGUACCUAGGAUAUGUAAUAACAUGAGGAUCACCCAUGUC | – | – | 49.5 | 40.3 |
| GUGCGUGGCUAGGAUAUUGUGGAGUUUAGUCAGCGAGAAGGCGCCACAUGAGGAUCACCCAUGUGGUGUUGCUC | 13.1 | 14.7 | – | – |
| GCGUCAGAAUUAAUUGUGACAUACAGAAGGCAAAAUUAAGGAUAAGACAUGAGGAUCACCCAUGUUGAGGAUAUGUAGUGACGC | 8.7 | 7.57 | – | – |
| UUAGGAGUUGUAGGAUAUCGGAUAGAAUGUAAACGAGAAGGACAUGAGGAUCACCCAUGUAUUGAAGAGAAGAGAGAGAGAGAG | 24.5 | 21.1 | – | – |
| AGCGCGGUCCACUUGGACGCCUACGAGGAUAUCCCGUCACAUGAGGAUCACCCAUGUAGGCGCAUGGAGAAGGCGUAGAAAUCA | – | – | 152 | 13.7 |
| UUGGACGUCGUAGGAUAUGUAGGAUAUUCCUACAUGAGGAUCACCCAUGUUGACACGGAAGAAGGACAGAAGGACGAUGUCCAU | – | – | 11.6 | 4.23 |
